Consider two substances from article PMC9706633 (Poultry Science, 2022).

Entries after “also recorded” stand apart in the source; their conditions may differ.

One assay concerns CCK2R. As to conditions: mammals, ref Noble and Roques, 2002, Miller and Gao, 2008, cited from earlier work; for binding affinities of CCK-8S and CCK-8NS to CCK2R compared: in words.
For assay [1], the system named is CHO cells transfected with the empty pcDNA3.1(+) vector. Nature of the assay: pGL4-SRE-luciferase negative control, CHO cells with empty pcDNA3.1. As to conditions: 6 h. Format: cell-based, Chinese hamster. An outline of the steps:
(§1)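 CHO cells (DMEM, 10% FBS, penicillin/streptomycin, 37°C, 5% CO2) seeded a day ahead and co-transfected (jetPRIME) with 250 ng empty pcDNA3.1 plus 750 ng reporter: CRE (cAMP/PKA), NFAT-RE (calcium) or SRE (MAPK/ERK). After 24 h, cells were replated in 96-well plates and grown 24 h. They were then exposed to test peptide at 10−12–10−6 M in DMEM for 6 h, lysed, and read for luciferase.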

The test system of assay [2] is cCCK1R. Nature of the assay: pGL3-CRE-luciferase reporter assay. Format: cell-based, chicken. As to conditions: read-out: EC50, cAMP/PKA signaling pathway, CHO cells expressing cCCK1R, peptide 10^−12 M - 10^−6 M, 6 h, triplicates (N = 3). An outline of the steps:
(§2)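 CHO cells were grown in DMEM with 10% FBS at 37°C and 5% CO2. They were transiently co-transfected with 250 ng of chicken receptor plasmid (empty pcDNA3.1 as control) and 750 ng of reporter construct using jetPRIME. After 24 h, cells were reseeded and grown a further 24 h. Test peptide was then applied in DMEM, and lysate luciferase was measured. Data are mean ± SEM.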

Assay [3] has as its system CHO cells transfected with the empty pcDNA3.1(+) vector. Nature of the assay: pGL3-CRE-luciferase negative control, CHO cells with empty pcDNA3.1. It is filed as cell-based, Chinese hamster. As to conditions: 6 h. In outline:
as §1

For assay [4], the system named is cCCK2R. Nature of the assay: Overall activation of cCCK2R. Also on record: species or system chicken. As to conditions: 3 cell-based luciferase reporter systems and western blots; CHO cells; in words.
Assay [5] has as its system cCCK1R. Briefly: Western blot of ERK1/2 phosphorylation, CHO cells expressing cCCK1R. Format: cell-based, chicken. As to conditions: 10 nM, 10 min, normalized by β-actin, N = 4. In outline:
(§3)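 CHO cells transfected with 1000 ng chicken CCK1R or CCK2R expression plasmid, grown in 24-well plates at 37 °C. At 24 h post-transfection, cells were exposed to test peptide (10 nM, 10 min), lysed, and immunoblotted with phospho-ERK1/2 (Thr202/Tyr204) and phospho-CREB (Ser133) rabbit mAbs. Densitometric bands normalized to β-actin, expressed as fold of untreated control; mean ± SEM, N = 4; t-test or ANOVA/Dunnett.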

The test system of assay [6] is cCCK1R. Nature of the assay: Western blot of CREB phosphorylation, CHO cells expressing cCCK1R. As to conditions: 10 nM, 10 min, normalized by β-actin, N = 4. It is filed as cell-based, chicken. An outline of the steps:
as §3

Assay [7] relates to cCCK1R. Briefly: Overall activation of cCCK1R. As to conditions: 3 cell-based luciferase reporter systems and western blots; CHO cells; in words. Further details: species or system chicken.
Assay [8] relates to cCCK2R. Nature of the assay: pGL4-SRE-luciferase reporter assay. It is filed as cell-based, chicken. As to conditions: read-out: EC50, MAPK/ERK signaling pathway, CHO cells expressing cCCK2R, peptide 10^−12 M - 10^−6 M, 6 h, triplicates (N = 3). An outline of the steps:
as §2

The test system of assay [9] is cCCK2R. Briefly: pGL3-CRE-luciferase reporter assay. Format: cell-based, chicken. As to conditions: read-out: EC50, cAMP/PKA signaling pathway, CHO cells expressing cCCK2R, peptide 10^−12 M - 10^−6 M, 6 h, triplicates (N = 3).
Assay [10] deals with CHO cells transfected with the empty pcDNA3.1(+) vector. Nature of the assay: pGL3-NFAT-RE-luciferase negative control, CHO cells with empty pcDNA3.1. Format: cell-based, Chinese hamster. As to conditions: 6 h. An outline of the steps:
as §1

For assay [11], the system named is cCCK2R. Briefly: Western blot of CREB phosphorylation, CHO cells expressing cCCK2R. It is filed as cell-based, chicken. As to conditions: 10 nM, 10 min, normalized by β-actin, N = 4. In outline:
as §3

For assay [12], the system named is cCCK2R. Briefly: pGL3-NFAT-RE-luciferase reporter assay. Format: cell-based, chicken. As to conditions: read-out: EC50, calcium mobilization, CHO cells expressing cCCK2R, peptide 10^−12 M - 10^−6 M, 6 h, triplicates (N = 3). An outline of the steps: as §2
The subject of assay [13] is cCCK2R. Briefly: Western blot of ERK1/2 phosphorylation, CHO cells expressing cCCK2R. Format: cell-based, chicken. As to conditions: 10 nM, 10 min, normalized by β-actin, N = 4. An outline of the steps:
as §3

Assay [14] concerns cCCK1R. Briefly: pGL4-SRE-luciferase reporter assay. As to conditions: read-out: EC50, MAPK/ERK signaling pathway, CHO cells expressing cCCK1R, peptide 10^−12 M - 10^−6 M, 6 h, triplicates (N = 3). It is filed as cell-based, chicken. An outline of the steps: as §2
In assay [15] the test system is cCCK1R. Briefly: pGL3-NFAT-RE-luciferase reporter assay. Format: cell-based, chicken. As to conditions: read-out: EC50, calcium mobilization, CHO cells expressing cCCK1R, peptide 10^−12 M - 10^−6 M, 6 h, triplicates (N = 3). In outline: as §2

As to “CCK-8NS: non-sulfated octapeptide of CCK”, in the assay on CCK2R, the “binding affinities of CCK-8S and CCK-8NS to CCK2R compared” value is “similar”; the “binding affinity to CCK2R, fold higher than CCK-4” value is recorded as 10 fold.

For “DYMGWMDF [cCCK-8S, (Tyr (SO3H)^27) Cholecystokinin fragment 26-33 amide]”, the “effect on pGL4-SRE-luciferase activity in empty-vector CHO cells” value is listed as “no effect” in assay [1] (N = 3) and “no response” in assay [1] (N = 3, listed as CCK-8S). For the same substance, the EC50 with cCCK1R [2] is 5.76 ± 1.55 nM; with cCCK2R [8], 1.16 ± 0.61 nM; in the assay on cCCK2R [9] it was 29.6 ± 7.68 nM; in the assay on cCCK2R [12], 1.93 ± 0.7 nM; in the assay with cCCK1R [14], 0.32 ± 0.26 nM; with cCCK1R [15], 5.41 ± 1.15 nM. The “effect on pGL3-CRE-luciferase activity in empty-vector CHO cells” value in assay [3] (N = 3) was “no effect”; in [3] (N = 3, listed as CCK-8S), “no response”. Further, in the assay with cCCK2R [4], the “activation of cCCK2R, overall” value is “can potently activate cCCK2R”. Besides, the “ERK1/2 phosphorylation (pERK1/2)” value in the assay on cCCK1R [5] and in the assay on cCCK2R [13] was “strongly enhance ERK1/2 phosphorylation” in each case. Further, the “CREB phosphorylation (pCREB)” value in the assay on cCCK1R [6] and with cCCK2R [11] was “potently enhance CREB phosphorylation” in each case. Also, in the assay on cCCK1R [7], the “activation of cCCK1R, overall” value was “potently activated; also recorded: can potently activate cCCK1R; also recorded: activated preferentially”. Also, the “effect on pGL3-NFAT-RE-luciferase activity in empty-vector CHO cells” value in assay [10] (N = 3) is “no effect”; in assay [10] (N = 3, listed as CCK-8S) it was “no response”. The “binding affinities of CCK-8S and CCK-8NS to CCK2R compared” value in the assay on CCK2R was “similar”.
